Assay [1] deals with T1, Leucine-rich repeat serine/threonine-protein kinase 2 (Homo sapiens, UniProt Q5S007, G2019S). Briefly: Inhibition of N-terminal GST-fused human LRRK2 G2019S mutant using fluorescein-labeled LRRKtide as substrate preincubated for 15 mins followed by substrate addition and measured after 1 hr by TR-FRET assay. The method, boiled down:
(§1)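 Purified truncated LRRK2, WT or G2019S, at 2 nM nominal was preincubated with inhibitor for 15 min. LRRKtide (0.4 μM) and ATP (25 μM) were then added for 1 h. The reaction was stopped with 10 mM EDTA plus 2 nM Tb-anti-pLRRKtide antibody, and TR-FRET was read. IC50 is the geometric mean of at least two independent experiments.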
Background: Time-resolved FRET reads energy transfer from a long-lived donor to a nearby acceptor.

Assay [2] has as its target T2, Leucine-rich repeat serine/threonine-protein kinase 2 (Homo sapiens, UniProt Q5S007). The assay is described as follows: Inhibition of N-terminal GST-fused human wild type LRRK2 using fluorescein-labeled LRRKtide as substrate preincubated for 15 mins followed by substrate addition and measured after 1 hr by TR-FRET assay. The method, boiled down: as §1
The species named for assay [3] is Homo sapiens. Briefly: Selectivity ratio of IC50 for inhibition of N-terminal GST-fused human wild type LRRK2 to IC50 for inhibition of N-terminal GST-fused human […] mutant. The method, boiled down:
as §1

In assay [4] the target is T1, Leucine-rich repeat serine/threonine-protein kinase 2. The assay is described as follows: Inhibition of human LRRK2 G2019S mutant expressed in HEK293 cells assessed as reduction in pSer935 phosphorylation incubated for 2 hrs by HTRF analysis. It counts as cell-based. The procedure, abridged: (§2)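 Stably transfected HEK293 cells expressing human WT or G2019S LRRK2 were seeded at 5K/well in DMEM with 1% serum on poly-D-lysine plates. Inhibitor in DMSO was added for 2 h at 37 °C. pS935 was detected by an HTRF kit. IC50 is the geometric mean of at least two independent experiments.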

Assay [5] has the same target. The assay is described as follows: Inhibition of human LRRK2 G2019S mutant expressed in HEK293 cells assessed as reduction in pS1292 phosphorylation incubated for 2 hrs by MSD analysis. It is filed as cell-based. The procedure, abridged:
(§3)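 HEK293 cells stably expressing WT or G2019S LRRK2 (30−50K/well, DMEM with 1% serum) were treated for 2 h at 37 °C and lysed with phosphatase inhibitors. LRRK2 was captured on anti-LRRK2-coated MSD plates overnight at 4 °C. Detection used rabbit anti-pS1292 (1:400) and Sulfo-Tag anti-rabbit, with an electrochemiluminescence read-out. IC50 is the geometric mean of at least two independent experiments.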

The species entered for assay [6] is Homo sapiens. Briefly: Selectivity ratio of IC50 for inhibition of human wild type LRRK2 expressed in HEK293 cells assessed as reduction in pS1292 phosphorylation to IC50 for inhibition of human LRRK2 G2019S mutant expressed in HEK293 cells assessed as reduction in pS1292 phosphorylation. It is filed as cell-based. The procedure, abridged: as §3
In assay [7] the target is T2, Leucine-rich repeat serine/threonine-protein kinase 2. Briefly: Inhibition of human wild type LRRK2 expressed in HEK293 cells assessed as reduction in pS1292 phosphorylation incubated for 2 hrs by MSD analysis. It is filed as cell-based. The procedure, abridged: as §3
For assay [8], the species on record is Homo sapiens. Briefly: Selectivity ratio of IC50 for inhibition of human wild type LRRK2 expressed in HEK293 cells to IC50 for inhibition of human LRRK2 G2019S mutant expressed in HEK293. It counts as cell-based. The method, boiled down: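 HEK293 cells stably expressing WT or G2019S LRRK2 (100 000/well, EMEM with 1% FBS) were dosed about 24 h after plating, for 2 h. They were lysed in 1% SDS Tris buffer with protease and phosphatase inhibitors, and lysates were heated at 65 °C for 10 min. pThr73-Rab10, total Rab10, pS935 and total LRRK2 were quantified by immunoblot. IC50 is the geometric mean of at least two independent experiments.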

Assay [9] has as its target T2, Leucine-rich repeat serine/threonine-protein kinase 2. Briefly: Inhibition of human wild type LRRK2 expressed in HEK293 cells assessed as reduction in pSer935 phosphorylation incubated for 2 hrs by HTRF analysis. It is filed as cell-based. The procedure, abridged:
as §2

The results in this text go back to ChEMBL document CHEMBL5244270, “Selective Inhibitors of G2019S-LRRK2 Kinase Activity” (J Med Chem, 2020).

T2 sequence (Q5S007 whole entry, the tested form may be a part): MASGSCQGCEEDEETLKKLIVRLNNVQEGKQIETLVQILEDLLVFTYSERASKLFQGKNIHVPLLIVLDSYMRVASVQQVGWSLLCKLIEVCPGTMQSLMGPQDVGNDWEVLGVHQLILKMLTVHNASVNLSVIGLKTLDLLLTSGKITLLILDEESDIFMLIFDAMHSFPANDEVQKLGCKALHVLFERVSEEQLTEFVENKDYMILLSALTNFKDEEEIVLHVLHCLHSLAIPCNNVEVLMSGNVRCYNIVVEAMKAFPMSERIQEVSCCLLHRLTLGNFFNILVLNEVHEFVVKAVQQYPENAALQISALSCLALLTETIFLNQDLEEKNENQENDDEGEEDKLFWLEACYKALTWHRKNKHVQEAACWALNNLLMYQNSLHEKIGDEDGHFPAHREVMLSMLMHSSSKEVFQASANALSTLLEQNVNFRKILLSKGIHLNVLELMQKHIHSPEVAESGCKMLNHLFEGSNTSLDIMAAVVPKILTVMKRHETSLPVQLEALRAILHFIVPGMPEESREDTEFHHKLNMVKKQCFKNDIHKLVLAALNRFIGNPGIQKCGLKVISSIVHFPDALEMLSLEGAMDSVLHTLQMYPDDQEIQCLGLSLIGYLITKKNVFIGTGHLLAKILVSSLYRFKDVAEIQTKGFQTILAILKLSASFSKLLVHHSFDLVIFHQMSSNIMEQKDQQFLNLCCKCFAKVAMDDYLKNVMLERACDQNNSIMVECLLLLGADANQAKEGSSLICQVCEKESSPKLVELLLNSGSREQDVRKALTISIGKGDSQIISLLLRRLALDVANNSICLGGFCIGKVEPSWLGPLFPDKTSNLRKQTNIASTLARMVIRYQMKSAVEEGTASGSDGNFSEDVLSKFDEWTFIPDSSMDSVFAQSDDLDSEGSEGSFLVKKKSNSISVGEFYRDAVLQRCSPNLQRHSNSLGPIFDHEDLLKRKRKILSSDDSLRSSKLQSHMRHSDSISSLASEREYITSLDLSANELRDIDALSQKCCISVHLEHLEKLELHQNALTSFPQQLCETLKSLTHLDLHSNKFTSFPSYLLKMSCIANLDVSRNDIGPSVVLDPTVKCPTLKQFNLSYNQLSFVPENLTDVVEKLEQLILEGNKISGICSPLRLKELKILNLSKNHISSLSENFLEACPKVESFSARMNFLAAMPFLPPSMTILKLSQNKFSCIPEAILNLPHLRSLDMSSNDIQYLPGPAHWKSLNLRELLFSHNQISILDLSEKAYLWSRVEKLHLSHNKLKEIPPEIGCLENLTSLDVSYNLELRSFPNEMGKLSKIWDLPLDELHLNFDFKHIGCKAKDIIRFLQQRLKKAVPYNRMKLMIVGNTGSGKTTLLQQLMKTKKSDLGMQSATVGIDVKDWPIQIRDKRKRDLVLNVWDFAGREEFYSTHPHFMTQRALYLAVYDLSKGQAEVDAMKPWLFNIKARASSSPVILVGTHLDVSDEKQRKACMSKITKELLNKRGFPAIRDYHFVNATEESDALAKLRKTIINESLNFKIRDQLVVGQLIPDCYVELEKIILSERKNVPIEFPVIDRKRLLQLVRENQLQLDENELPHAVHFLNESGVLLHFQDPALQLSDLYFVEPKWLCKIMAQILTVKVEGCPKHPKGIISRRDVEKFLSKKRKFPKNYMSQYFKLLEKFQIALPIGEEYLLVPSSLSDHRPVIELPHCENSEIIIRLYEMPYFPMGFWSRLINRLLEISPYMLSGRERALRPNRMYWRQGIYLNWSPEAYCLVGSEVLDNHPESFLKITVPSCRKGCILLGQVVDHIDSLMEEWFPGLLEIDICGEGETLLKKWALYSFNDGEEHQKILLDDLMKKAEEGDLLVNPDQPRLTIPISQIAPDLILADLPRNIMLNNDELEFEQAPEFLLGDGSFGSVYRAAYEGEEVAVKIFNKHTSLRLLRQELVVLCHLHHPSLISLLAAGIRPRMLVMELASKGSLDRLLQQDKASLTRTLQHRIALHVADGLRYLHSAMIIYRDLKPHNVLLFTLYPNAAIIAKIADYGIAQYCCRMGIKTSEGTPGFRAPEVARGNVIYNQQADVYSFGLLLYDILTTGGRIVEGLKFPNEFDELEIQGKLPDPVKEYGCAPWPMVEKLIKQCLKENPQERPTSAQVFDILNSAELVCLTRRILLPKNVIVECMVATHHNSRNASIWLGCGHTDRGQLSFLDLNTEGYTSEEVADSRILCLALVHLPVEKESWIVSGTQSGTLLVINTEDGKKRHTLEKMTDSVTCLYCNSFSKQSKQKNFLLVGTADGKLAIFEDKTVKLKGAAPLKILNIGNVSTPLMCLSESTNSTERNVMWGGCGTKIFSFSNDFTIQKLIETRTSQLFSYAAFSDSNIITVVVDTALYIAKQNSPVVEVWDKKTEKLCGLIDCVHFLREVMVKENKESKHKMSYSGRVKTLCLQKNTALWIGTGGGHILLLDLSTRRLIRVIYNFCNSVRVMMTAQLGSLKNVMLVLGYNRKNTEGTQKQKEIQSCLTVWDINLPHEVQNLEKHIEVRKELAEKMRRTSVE
T1 sequence (Q5S007 whole entry G2019S, the tested form may be a part): as the sequence (Q5S007 whole entry, the tested form may be a part) above, with G2019S counted along it

One may read the IC50 as the point on the concentration scale where inhibition reaches its midpoint. Turning to `CC1=C(C(=O)Nc2ccc3[nH]cc(C)c3c2)Cn2nnnc2N1C`, the IC50 in assay [1] and in assay [2] was more than 10 µM in each case.
Regarding `CC1=C(C(=O)Nc2ccc3[nH]nc(-c4ccc(S(N)(=O)=O)cc4)c3c2)Cn2nnnc2N1C`, the Ratio IC50 in the assay listed under Homo sapiens [3] is more than 3.5. The IC50 was less than 0.0002 µM in assay [1] and 0.0007 µM in [2].
For `CC1=C(C(=O)Nc2ccc3[nH]ncc3c2)Cn2nnnc2N1C(=O)N(C)C` the same measures were 17, 0.053 µM and 0.888 µM.
`CC1=C(C(=O)Nc2ccc3[nH]ncc3c2)Cn2nnnc2N1C`: the Ratio IC50 in the assay filed under Homo sapiens [3] amounted to 16. Further, the IC50 stood at 0.032 µM in [1] and 0.509 µM in assay [2].
As for `CCN1C(C)=C(C(=O)Nc2ccc3[nH]ncc3c2)Cn2nnnc21`, in the assay listed under Homo sapiens [3], the Ratio IC50 was 15. Further, the IC50 in assay [1] came out at 0.058 µM; in assay [2], 0.865 µM.
For `CC1=C(C(=O)Nc2ccc3[nH]nc(-c4ccncc4)c3c2)Cn2nnnc2N1C` the same measures were 20, 0.00044 µM and 0.009 µM.
Regarding `CC1=C(C(=O)Nc2ccc3[nH]ncc3c2)[C@@H](C)n2nnnc2N1C`, the IC50 in [4] was 0.189 µM; in assay [5], 0.104 µM; in [7], 2.18 µM; in assay [9], more than 10 µM; in [1], 0.00164 µM; in [2] it was 0.071 µM. Also, the Ratio IC50 in the assay filed under Homo sapiens [6] is 21; in the assay listed under Homo sapiens [3] it was 43; in the assay listed under Homo sapiens [8], more than 53.
Take `CC1=C(C(=O)Nc2ccc3c(c2)C(=O)NC3=O)[C@@H](C)n2nnnc2N1C`: the Ratio IC50 in the assay listed under Homo sapiens [3] was found to be 52. For the same compound, the IC50 in assay [1] is 0.055 µM; in assay [2], 2.84 µM.
For `CC1=C(C(=O)Nc2ccc3[nH]nc(C)c3c2)[C@H](C)n2nnnc2N1C` the same measures were 24, 0.051 µM and 1.22 µM.
For `CC1=C(C(=O)Nc2ccc3c(c2)CNC3=O)[C@@H](C)n2nnnc2N1C`, the Ratio IC50 in the assay filed under Homo sapiens [3] worked out at 53. Besides, the figures for the IC50 in assay [1] and in assay [2] were 0.032 µM and 1.7 µM, respectively.
`CC1=C(C(=O)Nc2ccc3[nH]nc(C(N)=O)c3c2)Cn2nnnc2N1C`: the Ratio IC50 in the assay listed under Homo sapiens [3] was found to be 21. Further, the IC50 in assay [1] stood at 0.006 µM; in assay [2] it was 0.125 µM.
With `CCC1=C(C(=O)Nc2ccc3[nH]ncc3c2)Cn2nnnc2N1C`, the Ratio IC50 in the assay filed under Homo sapiens [3] worked out at 2.2. For the same compound, the IC50 in [1] turned out to be 0.244 µM; in assay [2] it was 0.534 µM.
With `CC1=C(C(=O)Nc2ccc3[nH]ncc3c2)Cn2nnnc2N1CCN1CCOCC1`, the Ratio IC50 in the assay listed under Homo sapiens [3] is 1.3. The IC50 in assay [1] turned out to be 4.65 µM; in assay [2], 6.13 µM.
As to `CC1=C(C(=O)Nc2ccc3[nH]nc(-c4ccnc(N5CCOCC5)c4)c3c2)Cn2nnnc2N1C`, the IC50 in assay [4] was 0.0083 µM; in assay [5], 0.0092 µM; in [7] it was 0.0744 µM; in [9], 0.377 µM; in assay [1], less than 0.0002 µM; in [2] it was less than 0.0002 µM. Further, the Ratio IC50 was 8 in the assay listed under Homo sapiens [6] and 45 in the assay filed under Homo sapiens [8].
As for `CC1=C(C(=O)Nc2ccc3[nH]ncc3c2)Cn2nnnc2N1c1ccccc1`, in the assay filed under Homo sapiens [3], the Ratio IC50 turned out to be 2.2. Besides, the IC50 in [1] was 0.0026 µM; in assay [2], 0.0057 µM.
For `CC1=C(C(=O)Nc2ccc3[nH]nc(-c4ccnc(N5CCOCC5)c4)c3c2)[C@H](C)n2nnnc2N1C`, in that order: more than 5, less than 0.0002 µM and 0.001 µM.
Turning to `CC1=C(C(=O)Nc2ccc3[nH]nc(Br)c3c2)Cn2nnnc2N1C`, the Ratio IC50 in the assay filed under Homo sapiens [3] turned out to be 40. The IC50 in assay [1] amounted to 0.0024 µM; in [2], 0.096 µM.
For `CC1=C(C(=O)Nc2ccc3cnc(C)n3c2)Cn2nnnc2N1C`, in that order: more than 3.2, 3.12 µM and more than 10 µM.
For the compound `CC1=C(C(=O)Nc2ccn3cnc(C)c3c2)Cn2nnnc2N1C`, the Ratio IC50 in the assay listed under Homo sapiens [3] was more than 7.4. The results for the IC50 in assay [1] and in assay [2] were 1.35 µM and more than 10 µM, respectively.
Turning to `CC1=C(C(=O)Nc2ccc3[nH]ncc3c2)C(C)(C)n2nnnc2N1C`, the Ratio IC50 in the assay listed under Homo sapiens [3] came out at 108. The IC50 was 0.012 µM in assay [1] and 1.3 µM in [2].
For the compound `CC1=C(C(=O)Nc2ccc3[nH]nc(-c4ccnc(N5CCOCC5)c4)c3c2)[C@@H](C)n2nnnc2N1C`, the IC50 in assay [4] is 0.0024 µM; in assay [5], 0.0012 µM; in assay [7], 0.0209 µM; in assay [9] it was 0.065 µM; in [1], less than 0.0002 µM; in [2], less than 0.0002 µM. Besides, the Ratio IC50 in the assay filed under Homo sapiens [6] came out at 18; in the assay filed under Homo sapiens [8], 27.
In turn, `CC1=C(C(=O)N(C)c2ccc3[nH]ncc3c2)Cn2nnnc2N1C` showed an IC50 in assay [1] of more than 10 µM.
In the case of `CCCC(=O)Nc1n[nH]c2ccc(NC(=O)C3=C(C)N(C)c4nnnn4C3)cc12`, in the assay listed under Homo sapiens [3], the Ratio IC50 is more than 8.4. Besides, the IC50 in assay [1] is 1.19 µM; in assay [2], more than 10 µM.
For `CC1=C(C(=O)Nc2ccc3c(N)nccc3c2)[C@@H](C)n2nnnc2N1C`, in that order: 48, 0.012 µM and 0.581 µM.
For `CC1=C(C(=O)Nc2ccc3[nH]nc(-c4cc(N5CCOCC5)ncn4)c3c2)Cn2nnnc2N1C`, in that order: 2.2, 0.0004 µM and 0.00088 µM.
`CC1=C(C(=O)Nc2ccc3[nH]ncc3c2)[C@H](C)n2nnnc2N1C`: the Ratio IC50 in the assay filed under Homo sapiens [3] turned out to be 3.2. Moreover, the IC50 in assay [1] was 0.094 µM; in assay [2], 0.302 µM.
For `CC1=C(C(=O)Nc2ccc3c(c2)CC(=O)N3)Cn2nnnc2N1C`, in that order: more than 1.6, 6.37 µM and more than 10 µM.
For the compound `CC1=C(C(=O)Nc2ccc3c(c2)[nH]c(=O)n3C)[C@@H](C)n2nnnc2N1C`, the IC50 in [1] and in assay [2] was more than 10 µM in each case.
As for `CC1=C(C(=O)Nc2ccc3[nH]nc(C)c3c2)Cn2nnnc2N1C`, in the assay filed under Homo sapiens [3], the Ratio IC50 is 12. In addition, the figures for the 50% inhibitory concentration (IC50) in assay [1] and in assay [2] were 0.01 µM and 0.121 µM, respectively.
Consider `CC1=C(C(=O)Nc2ccc3[nH]nc(-c4ccncc4)c3c2)[C@@H](C)n2nnnc2N1C`, for which the IC50 in [4] was 0.0147 µM; in assay [5], 0.0121 µM; in assay [7] it was 0.272 µM; in assay [9], 1.14 µM; in [1], less than 0.0002 µM; in assay [2] it was less than 0.0002 µM. For the same compound, the Ratio IC50 in the assay filed under Homo sapiens [6] amounted to 22; in the assay filed under Homo sapiens [8] it was 78.
Regarding `CC1=C(C(=S)Nc2ccc3[nH]ncc3c2)Cn2nnnc2N1C`, in the assay filed under Homo sapiens [3], the Ratio IC50 came to 15. Further, half-maximal inhibition in [1] (IC50) required 0.0153 µM.
For the compound `CC(=O)N1C(C)=C(C(=O)Nc2ccc3[nH]ncc3c2)Cn2nnnc21`, the Ratio IC50 in the assay listed under Homo sapiens [3] came out at 5. Also, the IC50 in assay [1] was found to be 0.513 µM; in [2], 2.54 µM.
Consider `CN1C=C(C(=O)Nc2ccc3[nH]ncc3c2)Cn2nnnc21`, for which the IC50 in [1] and in assay [2] was more than 10 µM each time.
On to `CC1=C(C(=O)Nc2ccc3[nH]nc(NC(=O)c4ccccc4)c3c2)Cn2nnnc2N1C`, for which the Ratio IC50 in the assay listed under Homo sapiens [3] came to 35. Besides, the IC50 in [1] is 0.003 µM; in assay [2], 0.108 µM.
For `CC1=C(C(=O)Nc2ccc3[nH]c(=O)[nH]c3c2)Cn2nnnc2N1C`, in that order: more than 36, 0.24 µM and more than 8.6 µM.
`CC1=C(C(=O)Nc2ccc3[nH]nc(C)c3c2)C(C)(C)n2nnnc2N1C`: the Ratio IC50 in the assay filed under Homo sapiens [3] is 190. Also, the IC50 turned out to be 0.0008 µM in assay [1] and 0.152 µM in assay [2].
Turning to `CC1=C(C(=O)Nc2ccc3[nH]c(=O)n(C)c3c2)[C@@H](C)n2nnnc2N1C`, the Ratio IC50 in the assay listed under Homo sapiens [3] was 49.7. Further, the values for the IC50 in assay [1] and in assay [2] were 0.058 µM and 2.87 µM, respectively.
For the compound `CC1=C(C(=O)Nc2ccc3[nH]cnc3c2)Cn2nnnc2N1C`, the IC50 in [1] and in [2] was more than 10 µM in each case.
